Experimental data reported in ChEMBL document CHEMBL4406880, “Design, synthesis, and bioactivity of dihydropyrimidine derivatives as kinesin spindle protein inhibitors” (Bioorg Med Chem, 2019).

Tests used:
Type in all cases: functional
HCC 2998 = assay: Growth inhibition of human HCC2998 cells assessed as cell viability at 100 uM incubated for 48 hrs by sulforhodamine B assay; settings: HCC 2998, 48 h, read-out: Activity
UACC-62 [1] = assay: Growth inhibition of human UACC62 cells assessed as cell viability at 100 uM incubated for 48 hrs by sulforhodamine B assay; settings: UACC-62, 48 h, read-out: Activity
HCT-15 = assay: Growth inhibition of human HCT15 cells assessed as cell viability at 0.001 uM incubated for 48 hrs by sulforhodamine B assay relative to control; settings: HCT-15, 48 h, read-out: Activity
SNB-75 = assay: Cell cycle arrest in human SNB75 cells assessed as accumulation in G2/M phase at 2 uM incubated for 24 hrs by propidium iodide based flow cytometry (reference value: 10.46 %)
Procedure, shortened: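 SNB-75 cells were exposed to 2 µM for 24 h at 37 °C, 5% CO2, then washed with PBS and fixed in 70% ethanol on ice for 15 min. They were stained 1 h at room temperature with 50 µg/mL propidium iodide, 0.1 mg/mL RNase A and 0.05% Triton X-100. DNA content was read by flow cytometry to give the % of cells in pre-G1, G0/G1, S and G2/M.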

UACC-257 [2] = assay: Growth inhibition of human UACC257 cells assessed as cell viability at 0.1 uM incubated for 48 hrs by sulforhodamine B assay; settings: UACC-257, 48 h, read-out: Activity
UACC-62 [3] = assay: Growth inhibition of human UACC62 cells incubated for 48 hrs by sulforhodamine B assay; settings: UACC-62, 48 h
Procedure, shortened: (§1)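 NCI-60 five-dose SRB assay. Cells were exposed for 48 h to tenfold dilutions of 0.01, 0.1, 1, 10 and 100 µM, in RPMI 1640 with 5% FBS. Plates fixed with TCA at the time of drug addition served as the time-zero reference. GI50 is the concentration giving a 50% reduction in net growth. TGI is total growth inhibition. LC50 is a net 50% loss of the initial cells.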

MDA-MB-435 = assay: Growth inhibition of human MDA-MB-435 cells assessed as cell viability at 0.1 uM incubated for 48 hrs by sulforhodamine B assay; settings: MDA-MB-435, 48 h, read-out: Activity
M14 = assay: Growth inhibition of human M14 cells assessed as cell viability at 0.001 uM incubated for 48 hrs by sulforhodamine B assay relative to control; settings: M14, 48 h, read-out: Activity
NCI-H460 = assay: Growth inhibition of human NCI-H460 cells assessed as cell viability at 1 uM incubated for 48 hrs by sulforhodamine B assay; settings: NCI-H460, 48 h, read-out: Activity
UACC-257 [4] = assay: Growth inhibition of human UACC257 cells assessed as cell viability at 1 uM incubated for 48 hrs by sulforhodamine B assay; settings: UACC-257, 48 h, read-out: Activity
BT-549 = assay: Growth inhibition of human BT549 cells assessed as cell viability at 0.1 uM incubated for 48 hrs by sulforhodamine B assay; settings: BT-549, 48 h, read-out: Activity
SK-MEL-2 = assay: Growth inhibition of human SK-MEL-2 cells assessed as cell viability at 100 uM incubated for 48 hrs by sulforhodamine B assay; settings: SK-MEL-2, 48 h, read-out: Activity
MDA-MB-468 = assay: Growth inhibition of human MDA-MB-468 cells assessed as cell viability at 0.001 uM incubated for 48 hrs by sulforhodamine B assay relative to control; settings: MDA-MB-468, 48 h, read-out: Activity
RXF 393 = assay: Growth inhibition of human RXF393 cells assessed as cell viability at 0.001 uM incubated for 48 hrs by sulforhodamine B assay relative to control; settings: RXF 393, 48 h, read-out: Activity
MCF7 [5] = assay: Growth inhibition of human MCF7 cells assessed as cell viability at 100 uM incubated for 48 hrs by sulforhodamine B assay; settings: MCF7, 48 h, read-out: Activity
PC-3 [6] = assay: Growth inhibition of human PC3 cells incubated for 48 hrs by sulforhodamine B assay; settings: PC-3, 48 h; procedure, shortened: as §1
MOLT-4 = assay: Growth inhibition of human MOLT4 cells incubated for 48 hrs by sulforhodamine B assay; settings: MOLT-4, 48 h
Procedure, shortened: (§2)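 NCI-60 five-dose SRB assay in RPMI 1640 with 5% FBS, 37 °C, 5% CO2. Compound given at five tenfold dilutions, 0.01–100 µM, for 48 h. Adherent cells fixed with TCA, suspension cells with 16% final TCA. Bound SRB read at 515 nm and growth calculated against time-zero and untreated controls. GI50 taken from dose–response curves as the concentration giving a 50% decrease in net cell growth.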

PC-3 [7] = assay: Growth inhibition of human PC3 cells assessed as cell viability at 100 uM incubated for 48 hrs by sulforhodamine B assay; settings: PC-3, 48 h, read-out: Activity
SF-295 = assay: Growth inhibition of human SF295 cells assessed as cell viability at 0.001 uM incubated for 48 hrs by sulforhodamine B assay relative to control; settings: SF-295, 48 h, read-out: Activity
SF-539 = assay: Growth inhibition of human SF539 cells assessed as cell viability at 0.001 uM incubated for 48 hrs by sulforhodamine B assay relative to control; settings: SF-539, 48 h, read-out: Activity
MCF7 [8] = assay: Growth inhibition of human MCF7 cells incubated for 48 hrs by sulforhodamine B assay; settings: MCF7, 48 h; procedure, shortened: as §2
K562 = assay: Growth inhibition of human K562 cells assessed as cell viability at 1 uM incubated for 48 hrs by sulforhodamine B assay; settings: K562, 48 h, read-out: Activity
NCI-H226 = assay: Growth inhibition of human NCI-H226 cells assessed as cell viability at 0.001 uM incubated for 48 hrs by sulforhodamine B assay relative to control; settings: NCI-H226, 48 h, read-out: Activity
HCT-116 = assay: Growth inhibition of human HCT116 cells assessed as cell viability at 1 uM incubated for 48 hrs by sulforhodamine B assay; settings: HCT-116, 48 h, read-out: Activity
SK-MEL-5 = assay: Growth inhibition of human SK-MEL-5 cells assessed as cell viability at 0.001 uM incubated for 48 hrs by sulforhodamine B assay relative to control; settings: SK-MEL-5, 48 h, read-out: Activity
[9] = read-out: LC50 (the source's name)
[10] = read-out: pLC50 (the source's name) (converted)

CC1=C(C(=O)OCc2ccccc2)C(c2ccc3c(c2)OCO3)n2c(nc3ccccc32)N1 (racemic)
viability at 100 µM (HCC 2998): 46%
viability at 100 µM (UACC-62 [1]): 30%
viability at 0.001 µM (HCT-15): 92%
Activity (SNB-75): 37.59%
viability at 0.1 µM (UACC-257 [2]): 91%
GI50 (UACC-62 [3]; read-out: GI50): 0.38 µM
CC50 (UACC-62 [3]; [9]): > 100 µM
TGI (UACC-62 [3]; read-out: TGI): > 100 µM
GI50 (UACC-62 [3]; read-out: pGI50 (converted)): 0.38 µM
CC50 (UACC-62 [3]; [10]): > 100 µM
TGI (UACC-62 [3]; read-out: pTGI): > 100 µM
viability at 0.1 µM (MDA-MB-435): 46%
viability at 0.001 µM (M14): 93%
viability at 1 µM (NCI-H460): 10%
viability at 1 µM (UACC-257 [4]): 50%
viability at 0.1 µM (BT-549): 87%
viability at 100 µM (SK-MEL-2): 37%
viability at 0.001 µM (MDA-MB-468): 90%
viability at 0.001 µM (RXF 393): 92%
viability at 100 µM (MCF7 [5]): 7%
GI50 (PC-3 [6]; read-out: GI50): 0.55 µM
CC50 (PC-3 [6]; [9]): > 100 µM
TGI (PC-3 [6]; read-out: TGI): > 100 µM
GI50 (PC-3 [6]; read-out: pGI50 (converted)): 0.55 µM
CC50 (PC-3 [6]; [10]): > 100 µM
TGI (PC-3 [6]; read-out: pTGI): > 100 µM
GI50 (MOLT-4; read-out: GI50): 0.75 µM
CC50 (MOLT-4; [9]): > 100 µM
TGI (MOLT-4; read-out: TGI): > 100 µM
GI50 (MOLT-4; read-out: pGI50 (converted)): 0.759 µM
CC50 (MOLT-4; [10]): > 100 µM
TGI (MOLT-4; read-out: pTGI): > 100 µM
viability at 100 µM (PC-3 [7]): 45%
viability at 0.001 µM (SF-295): 87%
viability at 0.001 µM (SF-539): 91%
GI50 (MCF7 [8]; read-out: GI50): 0.32 µM
CC50 (MCF7 [8]; [9]): > 100 µM
TGI (MCF7 [8]; read-out: TGI): > 100 µM
GI50 (MCF7 [8]; read-out: pGI50 (converted)): 0.316 µM
CC50 (MCF7 [8]; [10]): > 100 µM
TGI (MCF7 [8]; read-out: pTGI): > 100 µM
viability at 1 µM (K562): 23%
viability at 0.001 µM (NCI-H226): 93%
viability at 1 µM (HCT-116): 26%
viability at 0.001 µM (SK-MEL-5): 98%
